Assay [1] deals with T1, Toll-like receptor 1/2 (Homo sapiens, UniProt O60603+Q15399). In words: Agonist activity at TLR1/TLR2 in human THP-1 derived macrophages assessed as stimulation of TNF alpha release measured for 4 hrs by ELISA based assay. The assay is classed as cell-based. The gist of the method: (§1)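 THP-1 cells differentiated with 100 nM PMA in RPMI/10% FBS for 24 h, washed, then rested 24 h in fresh medium. Seeded at 0.5 × 10⁵ cells/well and exposed to graded compound concentrations for 4 h, with final DMSO held at 0.1%. LPS served as positive control and DMSO as negative control. Supernatant human TNF-α was read by ELISA. EC50 from duplicate means.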
For orientation: In an ELISA, binding on a coated surface is turned into a signal by an enzyme label.

For assay [2], the target named is T1, Toll-like receptor 1/2. In words: Agonist activity at TLR1/TLR2 in human THP-1 derived macrophages assessed as stimulation of TNF alpha release measured for 4 hrs by ELISA based assay relative to diprovocim-1. The class given is cell-based. Also noted: Activity: concentration or dose not given beside the values. As to conditions: filed as agonist. The gist of the method:
as §1

In assay [3] the target is Toll-like receptor 1/2 (Mus musculus, UniProt Q9EPQ1+Q9QUN7). Put plainly: Agonist activity at TLR1/TLR2 in wild type C57BL/6J mouse macrophages assessed as stimulation of TNF alpha release measured for 4 hrs by ELISA based assay. The assay is classed as cell-based, Macrophage. Summed up:
(§2)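 Thioglycolate-elicited peritoneal macrophages from wild type C57BL/6J mice, harvested by PBS lavage 4 d after i.p. 4% thioglycolate. Cultured in DMEM/10% FBS at 37 °C, 5% CO2, seeded at 1 × 10⁵ cells/well and exposed to graded compound concentrations for 4 h, with final DMSO ≤0.5% held constant. LPS served as positive control. Supernatant mouse TNF-α was read by ELISA. EC50 from duplicate means.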

Assay [4] deals with Toll-like receptor 1/2 (Mus musculus) (UniProt Q9QUN7+Q9EPQ1). Put plainly: Agonist activity at TLR1/TLR2 in wild type C57BL/6J mouse macrophages assessed as stimulation of TNF alpha release measured for 4 hrs by ELISA based assay relative to diprovocim-1. The assay is classed as cell-based. Set-up: Activity: concentration or dose not given beside the values. As to conditions: Macrophage, filed as agonist. Summed up:
as §2

In the next assay the test system is Splenocyte. Put plainly: In vivo cytotoxicity against C57BL/6 mouse-derived splenocytes loaded with SIINFEKL peptide allografted in immunized C57BL/6J mouse at 10 mg/kg, IM on day 0 and day 28 followed by spleenocytes injection on day 7 and day 35 and measured on day 9 and 37 by flow cytometry. The assay is classed as functional, organism-based. On the technique in general: Flow cytometry measures light scatter and fluorescence of single cells or particles in a stream.

Assay [5] relates to Mus musculus. Put plainly: Immuno-adjuvant activity in C57BL/6J mouse assessed as increase in level of OVA specific Goat Anti-Mouse IgG-HRP antibody at 10 mg/kg, IM co-treated with ovalbumin at 5 mg/kg incubated for 1 hrs measured on day 14 by ELISA. The class given is functional, organism-based. The gist of the method:
(§3)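 Female 8-week C57BL/6J mice (ca. 20 g) given i.m. 200 μg (10 mg/kg) agonist mixed with 100 μg OVA (5 mg/kg, low endotoxin) in DMSO:Tween 80:saline 1:1:8 on day 0. Controls received vehicle or OVA alone; 5–8 mice/group. Serum OVA-specific IgG, IgG1 and IgG2b measured by ELISA on day 14. Mean ± SD; one-way ANOVA with Tukey test.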

Assay [6] deals with Mus musculus. Put plainly: Immuno-adjuvant activity in C57BL/6J mouse assessed as increase in level of OVA specific Goat Anti-Mouse IgG1-HRP antibody at 10 mg/kg, IM co-treated with ovalbumin at 5 mg/kg incubated for 1 hrs measured on day 14 by ELISA. The assay is classed as functional, organism-based. The gist of the method:
as §3

Assay [7] deals with Mus musculus. In words: Immuno-adjuvant activity in C57BL/6J mouse assessed as increase in level of OVA specific Goat Anti-Mouse IgG2b-HRP antibody at 10 mg/kg, IM co-treated with ovalbumin at 5 mg/kg incubated for 1 hrs measured on day 14 by ELISA. The assay is classed as functional, organism-based. Summed up:
as §3

Assay [8] deals with Peritoneal macrophage. In words: Stimulation of TNF alpha release in TLR4-sufficient wild type C3H/HeOuJ mouse peritoneal macrophage at 500 nM. The assay is classed as functional, cell-based. The gist of the method:
(§4)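 Peritoneal macrophages from Tlr4-WT C3H/HeOuJ mice or Tlr4 P712H-mutant C3H/HeJ mice, stimulated with agonist at 500 nM. Released TNF-α measured. LPS run as positive control.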

Assay [9] relates to Peritoneal macrophage. In words: Stimulation of TNF alpha release in TLR4- deficient mutant C3H/HeJ mouse peritoneal macrophage at 500 nM. The assay is classed as functional, cell-based. Summed up: as §4

Each structure is given as a SMILES string. pEC50: −log10 of the molar value. Activity calls are given as the source filed them. The calls are words filed in the database; no cut-off is given here.

T1 sequence (O60603 whole entry): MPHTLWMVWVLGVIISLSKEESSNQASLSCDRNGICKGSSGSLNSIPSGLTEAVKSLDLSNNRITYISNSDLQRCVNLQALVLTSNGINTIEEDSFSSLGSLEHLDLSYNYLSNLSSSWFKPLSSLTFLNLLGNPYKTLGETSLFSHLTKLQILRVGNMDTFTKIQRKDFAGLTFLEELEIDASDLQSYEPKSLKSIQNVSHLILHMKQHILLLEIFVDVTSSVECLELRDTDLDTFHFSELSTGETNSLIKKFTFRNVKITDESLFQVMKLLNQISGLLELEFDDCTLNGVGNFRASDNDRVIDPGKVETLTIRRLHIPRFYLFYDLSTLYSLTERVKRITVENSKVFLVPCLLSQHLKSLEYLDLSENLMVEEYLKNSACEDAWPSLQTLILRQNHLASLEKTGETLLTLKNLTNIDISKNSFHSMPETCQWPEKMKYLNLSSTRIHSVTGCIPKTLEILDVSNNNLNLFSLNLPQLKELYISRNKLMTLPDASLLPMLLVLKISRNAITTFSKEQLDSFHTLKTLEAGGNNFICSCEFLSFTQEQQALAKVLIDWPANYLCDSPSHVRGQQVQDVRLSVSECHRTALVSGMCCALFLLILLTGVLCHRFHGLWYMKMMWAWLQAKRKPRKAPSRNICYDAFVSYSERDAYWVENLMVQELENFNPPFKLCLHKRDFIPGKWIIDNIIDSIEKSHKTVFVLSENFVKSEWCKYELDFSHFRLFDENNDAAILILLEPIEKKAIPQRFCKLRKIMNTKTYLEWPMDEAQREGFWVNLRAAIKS
T1 sequence (Q15399 whole entry): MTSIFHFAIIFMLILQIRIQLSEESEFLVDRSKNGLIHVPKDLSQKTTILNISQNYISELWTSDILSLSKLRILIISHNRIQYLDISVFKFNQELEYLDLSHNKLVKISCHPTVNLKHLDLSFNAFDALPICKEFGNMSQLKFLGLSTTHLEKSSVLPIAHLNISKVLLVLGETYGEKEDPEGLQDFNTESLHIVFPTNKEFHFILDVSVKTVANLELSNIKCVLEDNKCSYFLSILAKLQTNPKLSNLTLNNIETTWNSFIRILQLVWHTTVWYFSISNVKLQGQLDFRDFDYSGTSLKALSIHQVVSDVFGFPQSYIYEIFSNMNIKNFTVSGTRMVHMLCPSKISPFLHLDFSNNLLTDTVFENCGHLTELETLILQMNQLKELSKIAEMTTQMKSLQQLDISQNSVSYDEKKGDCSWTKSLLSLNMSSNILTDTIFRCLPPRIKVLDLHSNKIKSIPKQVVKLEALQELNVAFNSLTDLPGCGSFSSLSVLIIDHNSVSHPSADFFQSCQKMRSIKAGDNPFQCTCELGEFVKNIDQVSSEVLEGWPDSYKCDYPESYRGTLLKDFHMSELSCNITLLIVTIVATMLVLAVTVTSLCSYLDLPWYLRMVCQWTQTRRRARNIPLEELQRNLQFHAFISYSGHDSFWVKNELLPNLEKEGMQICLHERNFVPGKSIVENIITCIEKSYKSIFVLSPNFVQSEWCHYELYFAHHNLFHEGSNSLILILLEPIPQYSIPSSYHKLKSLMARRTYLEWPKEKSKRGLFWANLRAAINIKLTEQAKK
Sequence of Toll-like receptor 1/2 (Mus musculus, UniProt Q9EPQ1+Q9QUN7) (Q9QUN7 whole entry): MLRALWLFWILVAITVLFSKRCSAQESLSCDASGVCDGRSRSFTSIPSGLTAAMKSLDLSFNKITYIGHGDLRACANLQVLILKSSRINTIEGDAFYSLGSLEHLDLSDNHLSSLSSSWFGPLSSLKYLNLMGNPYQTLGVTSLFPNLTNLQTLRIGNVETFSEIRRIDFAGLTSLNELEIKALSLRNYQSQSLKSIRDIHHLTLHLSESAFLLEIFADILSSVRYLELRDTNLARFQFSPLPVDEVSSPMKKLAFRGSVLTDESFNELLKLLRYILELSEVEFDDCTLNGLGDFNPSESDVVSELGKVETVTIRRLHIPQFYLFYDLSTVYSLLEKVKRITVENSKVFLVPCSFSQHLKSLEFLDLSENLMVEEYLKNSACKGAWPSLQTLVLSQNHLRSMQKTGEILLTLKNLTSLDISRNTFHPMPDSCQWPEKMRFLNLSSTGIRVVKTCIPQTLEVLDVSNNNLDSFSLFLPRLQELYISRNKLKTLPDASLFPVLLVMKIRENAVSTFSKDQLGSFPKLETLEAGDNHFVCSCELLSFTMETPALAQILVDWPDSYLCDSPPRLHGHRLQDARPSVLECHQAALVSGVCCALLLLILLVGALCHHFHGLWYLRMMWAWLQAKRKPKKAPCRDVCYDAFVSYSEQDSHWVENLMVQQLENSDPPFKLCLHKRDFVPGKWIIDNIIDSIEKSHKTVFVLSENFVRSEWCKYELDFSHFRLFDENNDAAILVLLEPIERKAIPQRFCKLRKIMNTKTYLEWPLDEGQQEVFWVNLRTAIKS
Sequence of Toll-like receptor 1/2 (Mus musculus, UniProt Q9EPQ1+Q9QUN7) (Q9EPQ1 whole entry): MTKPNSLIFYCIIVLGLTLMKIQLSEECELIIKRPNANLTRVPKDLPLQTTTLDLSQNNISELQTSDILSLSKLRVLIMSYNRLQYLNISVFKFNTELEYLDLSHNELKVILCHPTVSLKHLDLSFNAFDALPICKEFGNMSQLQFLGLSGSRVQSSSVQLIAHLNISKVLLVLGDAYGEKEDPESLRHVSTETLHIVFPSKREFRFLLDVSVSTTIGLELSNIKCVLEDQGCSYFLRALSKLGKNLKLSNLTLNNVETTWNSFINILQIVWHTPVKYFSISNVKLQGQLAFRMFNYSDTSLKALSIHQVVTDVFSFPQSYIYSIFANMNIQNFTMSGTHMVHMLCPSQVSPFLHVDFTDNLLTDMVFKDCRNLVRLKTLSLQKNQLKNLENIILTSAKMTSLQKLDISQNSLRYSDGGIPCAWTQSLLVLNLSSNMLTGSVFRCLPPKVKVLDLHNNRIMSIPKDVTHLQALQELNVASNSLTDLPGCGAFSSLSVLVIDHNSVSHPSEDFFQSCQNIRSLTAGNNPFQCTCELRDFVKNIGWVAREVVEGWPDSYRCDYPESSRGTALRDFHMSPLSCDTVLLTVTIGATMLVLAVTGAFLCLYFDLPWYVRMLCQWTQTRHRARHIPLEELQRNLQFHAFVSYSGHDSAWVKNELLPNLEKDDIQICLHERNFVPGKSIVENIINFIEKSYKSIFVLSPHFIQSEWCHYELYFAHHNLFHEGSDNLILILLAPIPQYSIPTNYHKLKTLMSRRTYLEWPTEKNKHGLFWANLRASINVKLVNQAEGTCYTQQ

Usually pEC50 stands for the negative decadic logarithm of the EC50, by convention in mol/L. Take `CC(C)(C)OC(=O)NCC(=O)OCCCCCCCCCCCCNC(=O)[C@@H]1CN(C(=O)c2ccc(C(=O)N3C[C@@H](C(=O)N[C@H]4C[C@@H]4c4ccccc4)[C@H](C(=O)N[C@H]4C[C@@H]4c4ccccc4)C3)cc2)C[C@H]1C(=O)N[C@H]1C[C@@H]1c1ccccc1`: the figures for the pEC50 on Toll-like receptor 1/2 [1] and at Toll-like receptor 1/2 [3] were 9.85 and 9.12, respectively. Besides, the Activity at Toll-like receptor 1/2 [2] worked out at 100%; in assay [4] it was 550%. Also, the result with Splenocyte, in the assay on Mus musculus [5], with Mus musculus [6] and in the assay on Mus musculus [7] was Active.
For orientation: Emax means the size of the effect at its maximum, as opposed to the concentration needed. In the case of `CCNC(=O)[C@@H]1CN(C(=O)c2ccc(C(=O)N3C[C@@H](C(=O)N[C@H]4C[C@@H]4c4ccccc4)[C@H](C(=O)N[C@H]4C[C@@H]4c4ccccc4)C3)cc2)C[C@H]1C(=O)N[C@H]1C[C@@H]1c1ccccc1`, the pEC50 was 7.77 at Toll-like receptor 1/2 [1] and 6.44 on Toll-like receptor 1/2 [3]. Further, the maximum response (Emax) at Toll-like receptor 1/2 [2] was determined as 90%; in assay [4], 130%.
On the same counts, the results for `CCCCCCCCNC(=O)[C@@H]1CN(C(=O)c2ccc(C(=O)N3C[C@@H](C(=O)N[C@H]4C[C@@H]4c4ccccc4)[C@H](C(=O)N[C@H]4C[C@@H]4c4ccccc4)C3)cc2)C[C@H]1C(=O)N[C@H]1C[C@@H]1c1ccccc1` are 9.48, 6.27, 100% and 240%.
For `CCCCCCCCCCCCCCNC(=O)[C@@H]1CN(C(=O)c2ccc(C(=O)N3C[C@@H](C(=O)N[C@H]4C[C@@H]4c4ccccc4)[C@H](C(=O)N[C@H]4C[C@@H]4c4ccccc4)C3)cc2)C[C@H]1C(=O)N[C@H]1C[C@@H]1c1ccccc1`, in that order: 10.00, 8.96, 150% and 100%.
In the case of `O=C(N[C@H]1C[C@@H]1c1ccccc1)[C@@H]1CN(C(=O)c2ccc(C(=O)N3C[C@@H](C(=O)N[C@H]4C[C@@H]4c4ccccc4)[C@H](C(=O)N[C@H]4C[C@@H]4c4ccccc4)C3)cc2)C[C@H]1C(=O)N[C@H]1C[C@@H]1c1ccccc1`, the outcome with Splenocyte, in the assay on Mus musculus [5], in the assay on Mus musculus [6], in the assay on Mus musculus [7], in the assay with Peritoneal macrophage [8] and in the assay with Peritoneal macrophage [9] was Active.
In the case of `CCCCCCCCCCCCNC(=O)[C@@H]1CN(C(=O)c2ccc(C(=O)N3C[C@@H](C(=O)N[C@H]4C[C@@H]4c4ccccc4)[C@H](C(=O)N[C@H]4C[C@@H]4c4ccccc4)C3)cc2)C[C@H]1C(=O)N[C@H]1C[C@@H]1c1ccccc1`, the pEC50 at Toll-like receptor 1/2 [1] was 10.00; at Toll-like receptor 1/2 [3], 8.68. Also, the Emax was found to be 110% on Toll-like receptor 1/2 [2] and 100% in [4].

The values above are taken from ChEMBL document CHEMBL5143728, “Next-Generation Diprovocims with Potent Human and Murine TLR1/TLR2 Agonist Activity That Activate the Innate and Adaptive Immune Response” (J Med Chem, 2022).
